Assay results: ChEMBL document CHEMBL1133462, “Discovery of novel and potent retinoic acid receptor alpha agonists: syntheses and evaluation of benzofuranyl-pyrrole and benzothiophenyl-pyrrole derivatives” (2000)

Tests used:
[1] = Inhibition of LPS-induced mouse B-lymphocyte proliferation (Mean of IC50/ATRA IC50); format: functional
In short: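 BALB/c splenocytes at 1.2 × 10⁵ cells/well in RPMI-1640 with 50 µM 2-mercaptoethanol, 10% FBS and 5 µg/mL E. coli LPS. Compounds were tested in log dilutions from 1.0 × 10^-6 to 1.0 × 10^-12 M final, in triplicate, for 3 days at 37 °C and 5% CO₂. IC50 was fitted by nonlinear regression and divided by the ATRA IC50. Reported as mean ± SEM of triplicates.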

[2] = target: T1, Retinoic acid receptor alpha (Homo sapiens) (UniProt P10276); experiment: Relative transcriptional activation in COS cells expressing Retinoic acid receptor alpha compared to ATRA; format: functional, cell-based
T1 sequence (whole entry): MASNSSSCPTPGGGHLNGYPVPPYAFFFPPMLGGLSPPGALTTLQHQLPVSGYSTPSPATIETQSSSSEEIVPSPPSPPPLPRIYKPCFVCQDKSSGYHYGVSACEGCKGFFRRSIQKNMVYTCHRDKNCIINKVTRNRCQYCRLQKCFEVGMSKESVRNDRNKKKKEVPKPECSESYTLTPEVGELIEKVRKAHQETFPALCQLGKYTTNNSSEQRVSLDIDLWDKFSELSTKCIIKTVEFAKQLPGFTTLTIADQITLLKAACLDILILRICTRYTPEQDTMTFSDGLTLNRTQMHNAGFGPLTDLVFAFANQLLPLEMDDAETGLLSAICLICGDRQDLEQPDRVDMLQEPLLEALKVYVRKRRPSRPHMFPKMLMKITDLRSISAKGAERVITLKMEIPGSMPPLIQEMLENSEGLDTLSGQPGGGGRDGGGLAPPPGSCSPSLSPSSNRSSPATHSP
In short: (§1)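 COS-1 cells were lipofected with receptor and reporter vectors. After 4 h the medium was changed to DMEM/10% FBS for a further 20 h, then cells were reseeded at 3 × 10⁴/well. After 6 h, compounds were added in log dilutions from 3.0 × 10^-6 to 1.0 × 10^-10 M, in duplicate, for 48 h. Supernatant PLAP activity was measured. EC30 (concentration giving 30% of maximal response) was normalized to ATRA EC30. Values averaged from at least two experiments.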

[3] = target: T2, Retinoic acid receptor gamma (Homo sapiens) (UniProt P13631); experiment: Relative transcriptional activation in COS cells expressing Retinoic acid receptor gamma compared to ATRA; format: functional, cell-based; in short: as §1
T2 sequence (whole entry): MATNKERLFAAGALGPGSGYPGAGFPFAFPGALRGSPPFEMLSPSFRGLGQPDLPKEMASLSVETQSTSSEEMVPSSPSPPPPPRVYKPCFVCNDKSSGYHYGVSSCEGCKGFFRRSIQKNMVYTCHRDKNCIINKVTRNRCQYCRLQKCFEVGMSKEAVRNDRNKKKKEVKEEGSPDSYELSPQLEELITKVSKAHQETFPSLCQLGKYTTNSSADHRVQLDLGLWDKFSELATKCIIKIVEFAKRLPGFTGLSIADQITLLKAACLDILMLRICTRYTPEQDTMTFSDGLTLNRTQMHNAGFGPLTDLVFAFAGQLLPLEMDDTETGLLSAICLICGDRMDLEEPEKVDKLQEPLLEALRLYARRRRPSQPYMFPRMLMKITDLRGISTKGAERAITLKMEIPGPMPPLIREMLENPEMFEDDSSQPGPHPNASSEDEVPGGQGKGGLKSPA

[4] = target: T3, Retinoic acid receptor beta (Homo sapiens) (UniProt P10826); experiment: Relative transcriptional activation in COS cells expressing Retinoic acid receptor beta compared to ATRA; format: functional, cell-based; in short: as §1
T3 sequence (whole entry): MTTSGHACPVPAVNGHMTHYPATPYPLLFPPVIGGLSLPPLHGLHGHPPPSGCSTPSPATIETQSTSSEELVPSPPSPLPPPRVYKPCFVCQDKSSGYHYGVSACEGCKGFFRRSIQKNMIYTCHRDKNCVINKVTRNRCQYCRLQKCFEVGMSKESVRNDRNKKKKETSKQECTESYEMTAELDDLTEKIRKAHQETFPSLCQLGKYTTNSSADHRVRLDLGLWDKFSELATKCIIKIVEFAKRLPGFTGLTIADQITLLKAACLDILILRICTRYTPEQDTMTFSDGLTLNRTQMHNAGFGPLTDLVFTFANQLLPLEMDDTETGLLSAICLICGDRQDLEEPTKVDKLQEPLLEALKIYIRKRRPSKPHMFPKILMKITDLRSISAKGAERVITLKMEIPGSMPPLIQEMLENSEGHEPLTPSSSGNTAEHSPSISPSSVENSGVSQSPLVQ

[5] = target: T1, Retinoic acid receptor alpha (Homo sapiens); experiment: Inhibition of [3H]-ATRA binding to Retinoic acid receptor alpha (RAR-alpha)
In short: (§2)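 Competitive binding of [³H]ATRA to individual RAR subtypes. Each IC50 was divided by the ATRA IC50 to give a relative IC50. Reported as mean ± SEM, averaged from at least two experiments.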

[6] = target: T3, Retinoic acid receptor beta (Homo sapiens); experiment: Inhibition of [3H]ATRA binding to Retinoic acid receptor beta (RAR-beta); in short: as §2

| SMILES | Relative IC50 [1] | Relative EC30 [2] | Relative EC30 [3] | Relative EC30 [4] | Relative IC50 [5] | Relative IC50 [6] |
| --- | --- | --- | --- | --- | --- | --- |
| Cc1ccc2cc(-c3ccc(-c4ccc(C(=O)O)cc4)[nH]3)oc2c1C | 2.4 | 3.1 nM | 2000 nM | 160 nM | 12 nM |  |
| Cc1ccc(C)c2oc(-c3ccc(-c4ccc(C(=O)O)cc4)[nH]3)cc12 | 0.76 | 0.37 nM | 240 nM | 25 nM | 1.4 nM | 490 nM |
| O=C(O)c1ccc(-c2ccc(-c3cc4c(C(F)(F)F)ccc(F)c4o3)[nH]2)cc1 | 0.37 | 0.29 nM | 110 nM | 8.5 nM | 1.9 nM | 500 nM |
| O=C(O)c1ccc(-c2ccc(-c3cc4c(Cl)ccc(Cl)c4o3)[nH]2)cc1 | 1.3 | 0.7 nM | 820 nM | 110 nM | 1.5 nM | 690 nM |
| COc1ccc(C)c2oc(-c3ccc(-c4ccc(C(=O)O)cc4)[nH]3)cc12 | 4.7 | 6 nM | 3700 nM | 730 nM | 15 nM |  |
| Cc1cc(C)c2oc(-c3ccc(-c4ccc(C(=O)O)cc4)[nH]3)cc2c1C | 2.2 | 2 nM | 480 nM | 200 nM | 9.4 nM |  |
| Cc1cc(C)c2oc(-c3ccc(-c4ccc(C(=O)O)cc4)[nH]3)cc2c1 | 1.2 | 1 nM | 890 nM | 380 nM | 16 nM |  |
| Cc1cccc2cc(-c3ccc(-c4ccc(C(=O)O)cc4)[nH]3)oc12 | 0.98 | 0.8 nM | 1000 nM | 92 nM | 1.6 nM |  |
| Cc1cc(C)c2sc(-c3ccc(-c4ccc(C(=O)O)cc4)[nH]3)cc2c1 | 3.6 | 2.4 nM | 2900 nM | 1300 nM | 62 nM |  |
| Cc1ccc(C)c2sc(-c3ccc(-c4ccc(C(=O)O)cc4)[nH]3)cc12 | 0.75 | 1.3 nM | 840 nM | 130 nM | 6.1 nM |  |
